Converted amounts (≈) assume the structure as drawn. The source made the active and inactive calls. The calls are words filed in the database; no cut-off is given here.
Tests used:
[1] = Apparent permeability from basolateral to apical side in human Caco2 cells at 10 uM after 60 mins by LC-MS/MS analysis; type: ADME, cell-based; conditions: caco-2, 1 h
Staphylococcus aureus [2] = assay: Antibacterial activity against methicillin-resistant Staphylococcus aureus NRS107 after 20 hrs by broth microdilution assay; type: functional; conditions: NRS107, 20 h
Procedure, shortened: (§1)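 Broth microdilution per CLSI in cation-adjusted Mueller Hinton broth. Compounds serially diluted, in triplicate. Incubation at 37 °C for at least 20 hours. MIC taken as the lowest concentration with no visible bacterial growth.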

Staphylococcus aureus [3] = assay: Antibacterial activity against methicillin-resistant Staphylococcus aureus USA300 in Balb/c mouse skin infection model assessed as reduction in bacterial burden in wounded skin area at 2% administered topically twice daily for 5 consecutive days measured 12 hrs post last dose relative to control; type: functional; parameters: scale not given: the % may be the effect or the level left
Procedure, shortened: (§2)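 Female Balb/c mice, 8 weeks old, n=5 per group. Intradermal injection of 40 μL of 1.32×10^9 CFU/mL USA300; a wound formed by ~66 h. Treated topically with a 2% suspension in petroleum jelly twice daily for 5 days; the vehicle group served as control. Wounds excised 12 h after the last dose, homogenized in PBS and plated on mannitol salt agar; sites also observed for redness and swelling.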

Staphylococcus aureus [4] = assay: Potency index, ratio of vancomycin MIC to compound MIC for antibacterial activity against vancomycin-resistant Staphylococcus aureus VRS10; type: functional
Staphylococcus aureus [5] = assay: Antibacterial activity against methicillin-resistant Staphylococcus aureus USA300 in neutropenic Balb/c mouse thigh infection model assessed as reduction in bacterial burden in thigh at 20 mg/kg, ip administered twice at 2 and 12 hrs post infection and measured at 24 hrs post infection relative to control; type: functional; parameters: scale not given: the % may be the effect or the level left
Procedure, shortened: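 Female BALB/c mice, 6–8 weeks old, n=5, made neutropenic with i.p. cyclophosphamide 150 and 100 mg/kg on days −4 and −1. Right thigh injected with 100 μL of 5.35×10^7 CFU/mL USA300. […] Thighs harvested at 24 h and counted as CFU/g on mannitol salt agar.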

Staphylococcus aureus [6] = assay: Antibacterial activity against methicillin-resistant Staphylococcus aureus USA300 infected in Caenorhabditis elegans AU37 assessed as reduction in bacterial burden at 20 ug/ml after 18 hrs relative to control; type: functional; parameters: scale not given: the % may be the effect or the level left
Procedure, shortened: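 L4-stage C. elegans AU37 infected on USA300 lawns for 6 h and washed with M9 buffer. 25–30 worms per well exposed to 20 μg/mL for 18 h, in triplicate. Worms then lysed and plated on TSA with 5 μg/mL nalidixic acid for 17 h at 37 °C. CFU per worm expressed as % reduction versus PBS.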

Staphylococcus aureus [7] = assay: Bactericidal activity against methicillin-resistant Staphylococcus aureus NRS119 up to 18 hrs by broth microdilution assay; type: functional; conditions: NRS119, 18 h, read-out: MBC99.9
Staphylococcus aureus [8] = assay: Antibacterial activity against vancomycin-resistant Staphylococcus aureus VRS11a after 20 hrs by broth microdilution assay; type: functional; procedure, shortened: as §1
Rattus norvegicus = assay: Half life in Sprague-Dawley rat at 2 uM administered as single iv bolus dose by LC-MS/MS analysis; type: ADME, organism-based; conditions: in vivo
Procedure, shortened: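 Male naïve Sprague-Dawley rats (three animals) received an IV bolus of a 2 μM solution. EDTA-K2 blood was sampled over 12 h post dose. Plasma was protein-precipitated with acetonitrile and quantified by LC/MS/MS. Parameters came from two-compartmental pharmacokinetic analysis.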

Staphylococcus aureus [9] = assay: Antibacterial activity against vancomycin-resistant Staphylococcus aureus VRS10 after 20 hrs by broth microdilution assay; type: functional; conditions: VRS10, 20 h; procedure, shortened: as §1
Staphylococcus aureus [10] = assay: Ratio of MBC to MIC for vancomycin-resistant Staphylococcus aureus VRS10; type: functional
Procedure, shortened: (§3)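 MBC/MIC ratio. […] MBC by plating no-growth wells onto tryptic soy agar at 37 °C for at least 18 h; taken as the concentration giving 99.9% growth inhibition.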

Staphylococcus aureus [11] = assay: Bactericidal activity against methicillin resistant Staphylococcus aureus NRS123 (USA400) up to 18 hrs by broth microdilution assay; type: functional; conditions: read-out: MBC99.9
HRT-18 cell line = assay: Cytotoxicity against human HRT18 cells assessed as reduction in cell viability up to 32 ug/ml after 2 hrs by MTS assay; type: cell-based; conditions: hrt-18, 2 h
Staphylococcus aureus [12] = assay: Antibacterial activity against vancomycin-resistant Staphylococcus aureus VRS12 after 20 hrs by broth microdilution assay; type: functional; conditions: VRS12, 20 h; procedure, shortened: as §1
Staphylococcus aureus [13] = assay: Antibacterial activity against methicillin-resistant Staphylococcus aureus USA300 after 20 hrs by broth microdilution assay; type: functional; conditions: USA300, 20 h; procedure, shortened: as §1
Mus musculus [14] = assay: Toxicity in wounded skin area of Balb/c mouse infected with methicillin-resistant Staphylococcus aureus USA300 at 2% administered topically twice daily for 5 consecutive days measured 12 hrs post last dose; type: organism-based; conditions: in vivo, topical_or_ocular; procedure, shortened: as §2
Staphylococcus aureus [15] = assay: Bactericidal activity against methicillin resistant vancomycin-resistant Staphylococcus aureus VRS12 up to 18 hrs by broth microdilution assay; type: functional; conditions: VRS12, 18 h, read-out: MBC99.9
Procedure, shortened: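 MBC set up from the MIC plates. Aliquots from wells with no growth spotted onto tryptic soy agar and incubated at 37 °C for at least 18 hours. MBC taken as the lowest concentration giving 99.9% inhibition of bacterial growth.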

[16] = Apparent permeability from apical to basolateral side in human Caco2 cells at 10 uM after 60 mins by LC-MS/MS analysis; type: ADME, cell-based; conditions: caco-2, 1 h
Procedure, shortened: (§4)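 Caco-2 monolayers were seeded at 1 × 10^5 cells/cm2 and differentiated for three weeks. Test article was at 10 μM (1% DMSO) in HBSS-MES pH 6.5 or HBSS-HEPES pH 7.4 and added to the donor side. Incubation ran 60 min (A→B) or 40 min (B→A), and receiver buffer was analysed by LC/MS/MS. Lucifer yellow and fluorescein checked monolayer integrity. Efflux ratio = Papp(B→A)/Papp(A→B).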

[17] = Efflux ratio of apparent permeability in human Caco2 cells at 10 uM after 60 mins by LC-MS/MS analysis; type: ADME, cell-based; conditions: caco-2, 1 h; procedure, shortened: as §4
Mus musculus [18] = assay: Induction of inflammation in Balb/c mouse infected with methicillin-resistant Staphylococcus aureus USA300 assessed as redness around wounded skin area at 2% administered topically twice daily for 5 consecutive days measured 12 hrs post last dose relative to control; type: organism-based; conditions: in vivo, topical_or_ocular; procedure, shortened: as §2
Staphylococcus aureus [19] = assay: Ratio of MBC to MIC for vancomycin-resistant Staphylococcus aureus VRS12; type: functional; procedure, shortened: as §3
Staphylococcus aureus [20] = assay: Bactericidal activity against methicillin-resistant Staphylococcus aureus NRS123 (USA400) at 4 times MIC after 24 hrs by time kill assay; type: functional, organism-based
Staphylococcus aureus [21] = assay: Ratio of MBC to MIC for methicillin-resistant Staphylococcus aureus NRS123 (USA400); type: functional; procedure, shortened: as §3
[22] = target: T1, Farnesyl pyrophosphate synthase (Homo sapiens, UniProt P14324); assay: Inhibition of human FPPS
T1 sequence (P14324 whole entry): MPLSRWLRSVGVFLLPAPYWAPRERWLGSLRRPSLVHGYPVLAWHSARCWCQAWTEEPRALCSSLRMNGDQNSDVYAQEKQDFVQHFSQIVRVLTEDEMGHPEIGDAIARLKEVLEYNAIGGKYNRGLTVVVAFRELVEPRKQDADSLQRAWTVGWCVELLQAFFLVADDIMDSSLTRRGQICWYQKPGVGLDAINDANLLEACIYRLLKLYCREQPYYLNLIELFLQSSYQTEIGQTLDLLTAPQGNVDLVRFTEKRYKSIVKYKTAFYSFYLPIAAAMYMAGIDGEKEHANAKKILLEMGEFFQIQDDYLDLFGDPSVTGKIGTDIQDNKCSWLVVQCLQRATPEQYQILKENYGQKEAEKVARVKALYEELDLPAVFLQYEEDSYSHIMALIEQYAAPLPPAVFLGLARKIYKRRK

C/C(=N\NC(=N)N)c1sc(-c2ccc(C#CC3CC3)cc2)nc1C
Papp [1]: 0.35 ×10⁻⁶ cm/s
MIC (Staphylococcus aureus [2]): 2 µg/mL (≈ 5.93 µM)
Activity (Staphylococcus aureus [3]): 73%
Ratio (Staphylococcus aureus [4]): >100
Activity (Staphylococcus aureus [5]): 77%
Activity (Staphylococcus aureus [6]): 90%
MBC (Staphylococcus aureus [7]): 2 µg/mL (≈ 5.93 µM)
MIC (Staphylococcus aureus [8]): 2 µg/mL (≈ 5.93 µM)
t1/2 (Rattus norvegicus): 4.43 h
MIC (Staphylococcus aureus [9]): 2 µg/mL (≈ 5.93 µM)
Ratio (Staphylococcus aureus [10]): <=3
MBC (Staphylococcus aureus [11]): 2 µg/mL (≈ 5.93 µM)
Activity (HRT-18 cell line): Non-Toxic
MIC (Staphylococcus aureus [12]): 2 µg/mL (≈ 5.93 µM)
MIC (Staphylococcus aureus [13]): 2 µg/mL (≈ 5.93 µM)
Activity (Mus musculus [14]): Non-Toxic
MBC (Staphylococcus aureus [15]): 2 µg/mL (≈ 5.93 µM)
Papp [16]: 0.05 ×10⁻⁶ cm/s
Ratio [17]: 69
Activity (Mus musculus [18]): Non-Toxic
Ratio (Staphylococcus aureus [19]): <=3
Activity (Staphylococcus aureus [20]): Active
Ratio (Staphylococcus aureus [21]): <=3
inhibition (INH) [22]: Not Active

From ChEMBL document CHEMBL4196022, “Alkynyl-containing phenylthiazoles: Systemically active antibacterial agents effective against methicillin-resistant Staphylococcus aureus (MRSA)” (Eur J Med Chem, 2018)
